Source: PubChem (Broad Institute)
DENV2 CPE rescue – inhibitors of DENV2 cytopathic effect, primary screen, cell-based, plate reader, single concentration. DENV2-infected cells, cytopathic effect rescue. CPE inhibition, % at 9.99 µM. 1.7% of 350,000 active; in the data active = CPE inhibition above about 20%, passing the limit was not always enough; inconclusive = no clear call, values can overlap the other calls; tested in BHK-21 cells;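 also: 0% = median of neutral control wells and 100% = median of positive control wells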
Statin myotox sup – suppressors of statin myotoxicity in C2C12 myotubes, primary screen, cell-based, single point, plate reader | C2C12 myotubes + simvastatin, ATP luminescence, 48 h; scaled: DMSO 0, geranylgeraniol control 100 | rescue of ATP level, % at 7.49 µM | 0.78% of 330,000 active;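 active = mean ATP rescue above about 67%, or every replicate alone reaching that limit, limit read from the data, passing the limit was not always enough; inconclusive = no clear call, values can overlap the other calls; inactive = mean under the limit and some replicate under it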;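 also: myotubes were challenged with 10 µM simvastatin during compound exposure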
E-selectin induc – E-selectin induction in HUVECs, primary screen, imaging, HUVEC, immunofluorescence imaging, single point. activation, % at 7.58 µM. normalized: neutral wells 0, TNF-alpha wells 100. AID 686992, 2013. 0.37% of 260,000 active;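 active = mean E-selectin-positive cell signal at least 10% of the positive control, reached in at least 60% of replicates, without over 20% cell loss; inconclusive = no rule given, readout overlaps actives, possibly toxicity-flagged; inactive = the rest, including those meeting only one limit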
Target sequence (P16581 whole entry, looked up): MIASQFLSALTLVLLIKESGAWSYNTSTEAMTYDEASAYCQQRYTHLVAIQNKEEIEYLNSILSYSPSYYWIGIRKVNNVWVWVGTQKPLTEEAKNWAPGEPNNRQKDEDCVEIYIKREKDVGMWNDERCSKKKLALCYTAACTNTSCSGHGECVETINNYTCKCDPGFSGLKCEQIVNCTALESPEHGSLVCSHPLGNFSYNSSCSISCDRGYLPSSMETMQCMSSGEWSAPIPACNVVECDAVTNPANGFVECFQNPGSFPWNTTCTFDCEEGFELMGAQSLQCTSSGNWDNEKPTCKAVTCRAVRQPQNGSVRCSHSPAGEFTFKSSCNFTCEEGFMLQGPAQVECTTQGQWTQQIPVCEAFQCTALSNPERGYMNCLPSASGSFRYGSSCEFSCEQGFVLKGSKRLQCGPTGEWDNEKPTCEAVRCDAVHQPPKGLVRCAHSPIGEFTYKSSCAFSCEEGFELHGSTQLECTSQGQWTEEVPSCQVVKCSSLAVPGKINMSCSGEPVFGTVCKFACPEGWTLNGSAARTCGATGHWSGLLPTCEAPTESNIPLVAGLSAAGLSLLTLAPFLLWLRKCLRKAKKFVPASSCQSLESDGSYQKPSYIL
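assay system = HUVEC, human umbilical vein endothelial cells | input = 3,000 HUVEC seeded per well | medium = EGM-2 growth medium on 0.1% gelatin-coated wells | dosing = one compound dose added by pin transfer | signal = immunofluorescence imaging | read-out basis = % PE-positive cells | control set = TNF-alpha, DMSO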
The depositor's hits bear a star; ? = inconclusive; · = no result given. Shown are actives, neighbours in structure and some others; about 2.2% of the full set was active somewhere.

SMILES | DENV2 CPE rescue | Statin myotox sup | E-selectin induc
O=C(Nc1ccccc1)N1C[C@H]2[C@@H](c3ccccc31)[C@@H](CO)N2CC1CCCC1 | -5 | -94 | -1
CC(C)NC(=O)Nc1ccc2c(c1)C(=O)N([C@@H](C)CO)C[C@H](C)[C@@H](CN(C)Cc1ccc(C(F)(F)F)cc1)O2 | -16 | -7 | 89*
CCCN1C[C@H](C)[C@@H](OC)CN(C)C(=O)c2ccc(NC(=O)c3ccc(F)cc3)cc2OC[C@H]1C | · | -11 | 0
Cc1ccc(-c2[nH][nH]c(=O)c(=O)c2N=Nc2ccccc2)cc1 | -2 | 211* | 0
COc1ccc(-c2ccc([C@H]3[C@H]4CN(C(=O)C5CCC5)CC(=O)N4[C@H]3CO)cc2)cc1 | -11 | · | 0
COCC(=O)Nc1ccc2c(c1)C(=O)N(C)C[C@@H](OC)[C@@H](C)CN(C(=O)CC1CC1)[C@H](C)CO2 | 0 | 1 | 0
CC1=CC(C)(C)n2c(O)c(N=N)c3c(C)c(C)cc1c32 | -11 | -29 | ·
C[C@@H]1CN([C@@H](C)CO)C(=O)c2cc(NC(=O)NC3CCCCC3)ccc2O[C@@H](C)CCCCO[C@H]1CN(C)C(=O)NC1CCCCC1 | 18 | · | 0
C[C@H](CO)N1C[C@H](C)[C@@H](CN(C)C(=O)Nc2ccc(F)cc2)Oc2ncc(C3=CCCC3)cc2C1=O | 27* | 31 | 1
CC(C)C(=O)Nc1ccc(-c2nc3ncccc3o2)cc1 | -1 | -8 | 0
Cc1ccc(S(=O)(=O)Nc2ccc3c(c2)C(=O)N([C@H](C)CO)C[C@@H](C)[C@H](CN(C)S(C)(=O)=O)O3)cc1 | -10 | · | 0
C[C@H](CO)N1C[C@H](C)[C@@H](CN(C)Cc2ccc3c(c2)OCCN3C)OCc2ccccc2-c2c(n(C)c3ccccc23)C1=O | 37* | · | 0
O=C(NCCCN1CCN(c2ccccc2F)CC1)C1CC(=O)N(C2CCCC2)C1 (configuration not stated) | 5 | 125* | 1
C[C@H]1CN([C@@H](C)CO)C(=O)Cc2cc(NC(=O)Nc3cccc4ccccc34)ccc2O[C@H]1CN(C)S(C)(=O)=O | -3 | -3 | 1
COc1ccc(CN(C)C[C@H]2Oc3ccc(NC(=O)CCCCCC(=O)Nc4ccccc4N)cc3CC(=O)N([C@@H](C)CO)C[C@@H]2C)cc1 | 19 | · | 0
CCC(=O)N1[C@@H]2Cn3c(ccc(C4=CCCC4)c3=O)[C@H]1[C@@H](C(=O)NCC1CCCCC1)[C@@H]2CO | 3 | 10 | 0
O=C(Nc1ccccc1)N1CCCCN2[C@H](CO)[C@H](c3ccc(C#CC4CC4)cc3)[C@H]2C1 | 34* | · | -1
COCC(=O)N1CC2(C1)[C@H](c1ccc(-c3cccc(F)c3)cc1)[C@@H](CO)N2C(=O)C1CC1 | -12 | · | 0
O=S(=O)(N[C@@H]1CC[C@@H](CCn2cc(-c3cccnc3)nn2)O[C@@H]1CO)c1ccccc1 | 10 | -5 | -1
CCC(=O)N1[C@@H](CO)[C@@H](c2ccccc2)C12CN(C(=O)CN1CCOCC1)C2 | -4 | · | 0
CCCNC(=O)N(C)C[C@@H]1Oc2cc(C#CC(C)(C)O)ccc2S(=O)(=O)N([C@@H](C)CO)C[C@H]1C | ? | 11 | 1
O=C(O)c1ccccc1-c1ccc(/C=C/c2cc(C(F)(F)F)[nH]c(=O)n2)o1 | -3 | · | 28*
Cc1[nH]c2ccccc2c1/C=N/NC(=O)c1cccc(F)c1 | -5 | · | 4
COc1cccc(CNC(=O)[C@H]2[C@H](CO)[C@H]3Cn4c(ccc(-c5cncnc5)c4=O)[C@@H]2N3C(C)=O)c1 | -2 | 12 | 0
O=C(CC[C@H]1O[C@@H](n2ccc(=O)[nH]c2=O)[C@H](O)[C@@H]1O)N[C@H](Cc1ccccc1)C(=O)NC1CCCCC1 | -4 | 7 | -1
SMILES | DENV2 CPE rescue | Statin myotox sup | E-selectin induc
O=[N+]([O-])c1cccnc1NCCNc1ncc(C(F)(F)F)cc1Cl | · | 136* | ·
Cc1ccc(S(=O)(=O)N(C)C[C@@H]2Oc3ccc(NS(=O)(=O)c4cccs4)cc3CC(=O)N([C@@H](C)CO)C[C@H]2C)cc1 | -7 | -40 | 0
CCN1/C(=N\N)c2cccc3cccc1c23 | ? | · | 37*
COCC(=O)N1[C@@H](C#N)[C@@H](c2ccc(-c3cccc(F)c3)cc2)[C@@H]1CO | -17 | -35 | 3
COc1ccc2c3c([nH]c2c1)[C@H](CO)N(Cc1ccccc1)CC31CN(S(=O)(=O)c2ccc(C)cc2)C1 | 36* | · | 1
CCOC(=O)C1Cc2ccccc2C(=O)O1 (configuration not stated) | · | 1 | ·
CC(=O)N(C)C[C@H]1Oc2cc(-c3ccncc3)ccc2S(=O)(=O)N([C@H](C)CO)C[C@@H]1C | 19 | 6 | 0
